Assay outcomes (PubChem BioAssay)
TRPN1 ag: agonists of zebrafish TRPN1 channel | AID 1424 | HEK293 zebrafish TRPN1-YFP, Fluo-8 calcium fluorescence; 100% = response to 87 µM carbachol | 220,000 tested, 0.18% active | activation, % at 3 µM;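 active = activation above its plate's cutoff, the mean activation of test wells on that plate plus 3 SD, cut at about 19% in these data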;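 also: 0% = DMSO alone and 100% = 87 µM carbachol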
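System: zebrafish TRPN1-YFP in HEK293 cells / Dosing: 3 µM single point / Timing: dye loading 1 h at 37 °C, then 30 min room temperature / Signal: Fluo-8 calcium fluorescence, excitation 470-495 nm, emission 515-575 nm / Read-out basis: percent activation from peak over basal fluorescence ratio, control-normalized / Control set: high carbachol 87 µM, low DMSO alone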
CHO parental Ca: signal in parental CHO cells, OX1R antagonist counter-screen; parental CHO-K1, ATP-induced calcium, Fluo-8 fluorescence; inhibition, % at 5.6 µM; 330,000 tested, 0.63% active;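 active = inhibition above that plate's mean sample inhibition plus 3 SD, cut at about 26% in these data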;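 also: 0% = ATP-challenged DMSO wells and 100% = DMSO wells without ATP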
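Measured by: calcium-sensitive Fluo-8 fluorescence / Test system: CHO parental line / Controls: ATP-challenged DMSO wells low, unchallenged DMSO wells high / Measure: % inhibition / Compound: single nominal dose of 5.6 µM per compound / Replicates: single well per compound, no replicates / Reagent: ATP as calcium-mobilizing challenge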
OX1R antag-1: human HCRTR1 antagonism | CHO/OX1R cells, Fluo-8 calcium fluorescence, orexin A | inhibition, % at 5 µM | O43613 | AID 434989 | 330,000 tested, 0.43% active;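 active = inhibition above its plate's threshold, mean inhibition of all tested compounds on the plate plus 3 SD, cut at about 37% in these data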;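 also: 0% = orexin A challenge wells and 100% = SB-334867-A antagonist wells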
Target sequence (O43613 whole entry, looked up): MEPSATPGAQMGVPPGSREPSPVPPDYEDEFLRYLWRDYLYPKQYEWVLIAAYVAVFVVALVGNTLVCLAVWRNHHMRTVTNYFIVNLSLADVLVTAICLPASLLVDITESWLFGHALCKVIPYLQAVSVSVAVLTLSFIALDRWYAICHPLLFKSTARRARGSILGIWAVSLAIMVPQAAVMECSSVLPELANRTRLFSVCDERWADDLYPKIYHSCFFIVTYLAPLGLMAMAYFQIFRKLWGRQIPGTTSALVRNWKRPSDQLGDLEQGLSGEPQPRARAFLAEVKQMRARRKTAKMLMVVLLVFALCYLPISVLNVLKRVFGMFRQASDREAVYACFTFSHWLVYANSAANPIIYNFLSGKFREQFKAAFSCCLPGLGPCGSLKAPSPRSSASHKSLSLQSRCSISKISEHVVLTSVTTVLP
TRPML3 ag: agonists of human TRPML3 channel; Q8TDD5; HEK293 TRPML3-YFP, Fluo-8 calcium fluorescence; 100% = the carbachol control signal; activation, % at 3 µM; 220,000 tested, 0.29% active; AID 1448;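 active = activation above its plate's cutoff, the mean activation of the plate's test wells plus 3 SD, cut at about 12% in these data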;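 also: 0% = DMSO only wells and 100% = carbachol wells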
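system = HEK293 cells stably carrying human TRPML3-YFP | doses = one concentration, 3 µM nominal, 0.3% DMSO | timing = dye loading 1 h 37 °C then 30 min ambient, 125 s read | detection = Fluo-8 calcium dye fluorescence, ex 470-495, em 515-575 nm | benchmarks = high control carbachol 87 µM, low control DMSO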
OX1R antag-2: antagonists of human orexin 1 receptor (OX1R) | O43613 | 330,000 tested, 1.8% active | inhibition, % at 6.6 µM | AID 485270 | OX1R-expressing cells, FRET antagonist read-out; in the data active = inhibition mostly above about 38%, no sharp cut-off; inactive = mostly below about 40%;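 also: 0% = agonist challenge alone and 100% = reference antagonist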
GPR7 antagonist: antagonists of human GPR7 (neuropeptides B/W receptor 1). P48145. GPR7-expressing cells, fluorescence antagonist assay. inhibition, % at 4.4 µM. 290,000 tested, 1.1% active; in the data active = inhibition above about 16%, passing the limit was not always enough;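 also: cells stimulated with the agonist NPW; 0% = agonist with vehicle and 100% = vehicle without agonist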
The depositor's hits bear a star; nt = not tested or not shown. Rows were chosen to be rich in hits. Some 3.2% of all compounds tested hit in one or more screens of this group.

SMILES	TRPN1 ag	CHO parental Ca	OX1R antag-1	TRPML3 ag	OX1R antag-2	GPR7 antagonist
Cc1cc(C)cc(NC(=O)CCn2c(=O)c3cccn3c3ccccc32)c1	nt	-12	13	nt	41*	-1
COc1ccc(Cl)cc1NC(=O)CN(C)C(=O)c1sccc1-c1ccccc1	nt	-2	36	nt	39*	nt
Cc1ccc(NC2=C/C(=N\S(=O)(=O)c3cccs3)c3ccccc3C2=O)c(C)c1	-2	-34	-22	0	61	-5
CCCCN(c1nc2ccccc2nc1Cl)S(=O)(=O)c1ccc(C)cc1	nt	54*	1	nt	15	-11
O=C(CCc1nc(-c2ccccc2F)no1)Nc1ccc(Oc2ccccc2)cc1	4	39*	62*	0	55	-7
O=C(O)CCN1C(=O)c2ccccc2C1=O	0	-5	-15	0	8	18*
C#CCOC(=O)CCCNc1ccc([N+](=O)[O-])cc1[N+](=O)[O-]	0	7	-21	-1	46*	0
CCOC(=O)n1ccc(C(=O)Nc2ccccc2F)n1	0	29*	-7	0	7	-9
Cc1cc(C2CCCCC2)n(O)c(=O)c1	nt	0	10	nt	19	nt
N/C(=N\OC(=O)c1ccc(Cl)c(Cl)c1)c1ccccn1	-2	-8	-27	1	18	10
Cc1ccc(C(=O)Nc2nnc(-c3ccco3)o2)cc1	1	-15	-20	1	7	-14
COc1cccc(C2CC(c3ccccc3)Nc3nc(N)nn32)c1 (centres undefined)	2	-6	-2	2	11	-12
CCC(CC)C(=O)Nc1ccc(Sc2ccc([N+](=O)[O-])cc2)cc1	0	25	60*	1	41*	-12
CCCCn1c(=NC(=O)c2ccco2)c(C(=O)OCC)cc2c(=O)n3ccccc3nc21	0	-20	-13	0	76*	-3
Cc1[nH]c2ccc(C(=O)OC(C)C(=O)NCc3ccccc3)cc2c1C (centres undefined)	nt	-27	-22	nt	28	nt
CC(C)CCOc1cccc(OCC(=O)Nc2ccncc2)c1	nt	59*	55*	nt	44	21
CCC(C)c1ccc(NC(=S)NCCn2cc(Cl)cn2)cc1 (centres undefined)	-2	45*	32	0	19	-9
N#Cc1c(-c2cccc([N+](=O)[O-])c2)nc2n(c1=O)CCS2	nt	2	-11	nt	40	9
COc1ccc(CNc2nc(NCc3ccc(OC)c(OC)c3)n(C(=O)c3cccs3)n2)cc1OC	2	6	-1	0	44*	4
O=C(CNC(=S)N(Cc1ccccc1Cl)C1CCCC1)NCCN1CCOCC1	0	-5	-13	1	4	-9
CC(=O)c1nn(-c2cccc(Br)c2)cc1C(=O)c1ccccc1	0	-10	-25	-1	2	-3
COc1ccc(CCNC(=O)c2cccs2)cc1OC	0	-1	3	0	10	-2
O=S(=O)(Cc1ccccc1)Nc1ccccc1	nt	4	-9	nt	17	2
Cn1c(CBr)c(C(=O)c2ccc([N+](=O)[O-])cc2)c(=O)n(C)c1=O	0	-5	-16	2	51*	-13
CC(C)(C)OC(=O)n1cc(C(=O)c2ccccc2O)cn1	nt	-6	5	nt	2	-7
SMILES	TRPN1 ag	CHO parental Ca	OX1R antag-1	TRPML3 ag	OX1R antag-2	GPR7 antagonist
NC(=O)[C@@H]1CCCNc2c(I)cc([N+](=O)[O-])cc2C(=O)N[C@@H](CCC(=O)O)C(=O)N[C@@H](CO)C(=O)N1	0	-9	-8	1	67*	-9
NC(=O)CC(NC(=O)Cc1cccc2ccccc12)c1ccc(NCCN2CCCCC2)c([N+](=O)[O-])c1 (centres undefined)	nt	-6	-13	nt	36	2
O=C(CN1C(=O)c2ccc([N+](=O)[O-])cc2C1=O)NCC1CCCO1 (centres undefined)	nt	3	-7	nt	68*	nt
COc1ccc(/C=C2\CCC(C3CCCC3)C2=O)c(OC)c1OC (centres undefined)	nt	-8	-20	nt	9	10
CC(C)C[C@H](NC(=O)c1nc[nH]c1C(=O)NC1CCN(C(=O)OC(C)(C)C)CC1)C(=O)OC(C)(C)C	-2	-41	-37	-1	8	-34
Cc1cc(C)n(C(=O)Cn2nc([N+](=O)[O-])c(Br)c2C)n1	-1	-7	7	1	36	-4
COc1ccc(COc2ccccc2C(=O)NCc2ccccc2)cc1F	4	34*	6	1	31	19
CCCN1CCN(CCCNC(=O)c2ccc(CS(=O)c3ccccc3C)o2)CC1 (centres undefined)	nt	-3	-26	nt	8	-6
O=C(N/N=C/c1cccc(OC2CSC2)c1)c1ccccc1O	3	12	1	1	72*	2
CC(NC(=O)C1CCN(C(=O)c2ccc(F)cc2)CC1)c1ccc(S(N)(=O)=O)cc1 (centres undefined)	nt	-14	-8	nt	9	nt
O=C(C[n+]1ccc(C(=O)c2ccccc2)cc1)Nc1ccc(C(F)(F)F)cc1	0	-4	-19	0	42	-7
COC(=O)C(=C/C(C)=C/c1cccnc1)C(=O)OC	0	-4	-6	0	12	5
N#C/C(=C/c1ccc(N2CCOCC2)o1)C(=O)NC1CCCCC1	6	-1	-13	4	12	1
CCn1cc(CCCC(=O)NCc2cccc(OC)c2)c2ccccc21	nt	nt	nt	nt	nt	15
Cn1cnnc1SCC(=O)n1c2ccccc2c2ccccc21	-2	-23	-17	-1	20	-13
CSc1nc(N)nc(-c2cccs2)c1C#N	1	12	27	0	101*	0
O=C(NC(Cc1c[nH]c2ccccc12)C(=O)N1CCOCC1)c1cccs1 (centres undefined)	1	-18	-13	1	3	-9
COc1ccc(N=Nc2c(C)[nH][nH]c2=O)cc1	-2	-7	-12	0	57*	-6
O=C(OCC(=O)N1CCOCC1)c1cc(=O)[nH]c2ccccc12	nt	-11	-13	nt	35*	nt
COC(=O)/C=C1\SC(N)=NC1=O	5	7	-14	1	27	-13
Cn1cccc1/C=N/NC(=O)c1cc2ccccc2cc1O	nt	3	-13	nt	13	8
O=C(Cc1cccs1)NCc1cc(Cl)cc(Cl)c1	nt	-14	-16	nt	-8	-8
O=C(Nc1ccc(Cl)cn1)C1CCCN1S(=O)(=O)c1cccc2ccccc12 (centres undefined)	-1	-10	3	1	64*	-6
COC(=O)c1ccc(Oc2ccc(C(F)(F)F)cn2)cc1	0	-2	-8	0	5	-5
O=C(Cn1nc(C(=O)O)c2ccccc2c1=O)Nc1cc(Cl)cc(Cl)c1	nt	-7	19	nt	41*	-1
CCCCOC(=O)CSCC(=O)N1N=C(c2cccs2)CC1c1ccc(F)cc1 (centres undefined)	-2	29*	-13	1	3	0
